Usually Ki stands for a measure of affinity in units of concentration, obtained from inhibition or displacement. As a reminder, the IC50 is the point on the concentration scale where inhibition reaches its midpoint. A word on the EC50: it is the concentration needed to bring the measured effect to its halfway point.

The values below come from publication PMC3446773 (Cancer research, 2009).

The target of test [1] is T1, human LPA3 (Homo sapiens, UniProt Q9UBY5).
T1 sequence (Q9UBY5 1-353): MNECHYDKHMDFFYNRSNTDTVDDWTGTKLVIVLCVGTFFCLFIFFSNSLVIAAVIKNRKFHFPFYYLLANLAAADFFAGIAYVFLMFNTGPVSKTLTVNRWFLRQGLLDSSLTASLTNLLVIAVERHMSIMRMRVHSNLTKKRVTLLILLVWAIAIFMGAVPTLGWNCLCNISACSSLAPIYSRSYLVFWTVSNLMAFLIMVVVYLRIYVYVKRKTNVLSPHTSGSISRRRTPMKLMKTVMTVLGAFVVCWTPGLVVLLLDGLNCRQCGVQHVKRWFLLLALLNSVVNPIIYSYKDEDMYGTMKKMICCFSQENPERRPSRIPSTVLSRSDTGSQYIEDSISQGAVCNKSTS
The test is described as follows: Ca2+ mobilization assay, LPA3 expressed in RH7777 cells. In kind it is cell-based. The conditions noted are these: for LPA3 ligand type / Ki / IC50: Ca2+ mobilization, RH7777 cells; for Ki: read-out: LPA3 Ki; for IC50: read-out: LPA3 antagonist IC50. In a few lines: (§1)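 Intracellular Ca2+ mobilization measured in RH7777 cells expressing the human receptor (LPA1, LPA2, LPA3 or LPA5); parental line intrinsically unresponsive to LPA. Both activation and inhibition of LPA responses tested. Quadruplicate tests; EC50, IC50 and Ki derived by sigmoid curve fitting.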

For test [2], the target named is human LPA1 (Homo sapiens, UniProt Q92633). The test is described as follows: Ca2+ mobilization assay, LPA1 expressed in RH7777 cells. In kind it is cell-based. The conditions noted are these: for Ki: read-out: LPA1 Ki; for IC50: read-out: LPA1 antagonist IC50. In a few lines:
as §1
(In general: Calcium flux is commonly read through the fluorescence of an indicator in the cells.)

In test [3] the target is human LPA5 (Homo sapiens, UniProt Q9H1C0). The test is described as follows: Ca2+ mobilization assay, LPA5 expressed in RH7777 cells. In kind it is cell-based. The conditions noted are these: for LPA5 ligand type: transiently transfected; for LPA5 E max: at 10 μmol/L. In a few lines:
as §1

Test [4] deals with MDA-MB-231 cells. As to the kind of experiment: In vitro invasion assay through Matrigel-coated transwell membranes. Type of test: cell-based, human. To be noted: P < 0.05.
Test [5] relates to MDA-MB-231 orthotopic breast tumor xenograft. As to the kind of experiment: Orthotopic breast cancer xenograft in nude mice. To be noted: for Tumor volume relative to control group: 3 mg/kg i.p., P < 0.01, 1b vs 1a not different (P = 0.16); for Blood vessel density in tumor (CD31 staining): 10 mg/kg i.p. alone, four doses; for Tumor size relative to controls: 10 mg/kg i.p., twice per week for 2 wk, starting 2 wk after cell transplantation. Type of test: in vivo, nu/nu mice. The gist of the method: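 Female nu/nu mice, 4–6 wk, anesthetized with ketamine/xylazine i.p. Trypsinized MDA-MB-231 cells in cross-linkable ECM (5 × 10^7 cells/mL) were injected into the fourth mammary fat pad (200 µL; 100 µL in 3 mg/kg study). From 2 wk after implant, i.p. twice weekly for 2 wk; six mice/group; saline control. Arms: test compound 10 mg/kg, Taxol 10 mg/kg, Taxol week 1 then compound week 2; diastereomers 3 mg/kg. Volume = width² × length/2.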

The target in test [6] is human LPA4 (Homo sapiens, UniProt Q99677). As to the kind of experiment: Ca2+ mobilization assay, LPA4 expressed in CHO cells. To be noted: for LPA4 ligand type: Ca2+ mobilization, CHO cells; for LPA4 inhibition: at 30 μmol/L (400 nmol/L LPA). Type of test: cell-based.
human LPA4, sequence (Q99677 whole entry): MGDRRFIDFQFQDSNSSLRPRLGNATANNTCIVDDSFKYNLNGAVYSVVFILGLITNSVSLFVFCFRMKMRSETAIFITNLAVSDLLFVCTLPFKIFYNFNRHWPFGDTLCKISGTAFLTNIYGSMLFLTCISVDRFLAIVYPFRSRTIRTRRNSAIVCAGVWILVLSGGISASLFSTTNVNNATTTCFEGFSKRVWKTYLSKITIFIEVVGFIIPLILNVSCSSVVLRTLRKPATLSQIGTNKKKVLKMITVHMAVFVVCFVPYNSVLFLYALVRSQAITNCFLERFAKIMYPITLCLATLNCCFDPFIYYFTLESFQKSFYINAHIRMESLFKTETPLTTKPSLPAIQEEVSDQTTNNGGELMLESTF
Test [7] addresses T2, recombinant hemagglutinin-tagged ATX (ATX-HA) (Homo sapiens, UniProt Q13822). The test is described as follows: ATX assay, hydrolysis of fluorogenic substrate FS-3. The conditions noted are these: for ATX inhibition: 10 μmol/L, FS-3 substrate 1 μmol/L, 2 h, 37°C; for IC50: read-out: ATX inhibition IC50, FS-3 substrate, 0.01 to 10 μmol/L. Type of test: biochemical. The gist of the method: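 Mixed with FS-3 (final 1 µmol/L) and test compound (0.01–10 µmol/L) in assay buffer with BSA. Fluorescence read at ex 485/em 538 nm over 2 h, 37°C. The 0–120 min difference was normalized to vehicle; triplicate wells, % inhibition; Student's t test.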

For test [8], the system named is MDA-MB-231 cells. The test is described as follows: Scratch wound assay. Type of test: cell-based, human. The conditions noted are these: for Effect on MDA-MB-231 cell migration: 10 and 40 μmol/L, 24 h.
Test [9] has as its target human LPA2 (Homo sapiens, UniProt Q9HBW0). The test is described as follows: Ca2+ mobilization assay, LPA2 expressed in RH7777 cells. Type of test: cell-based. To be noted: for Ki: read-out: LPA2 Ki; for IC50: read-out: LPA2 antagonist IC50. The gist of the method:
as §1

The target of test [10] is T2, recombinant hemagglutinin-tagged ATX (ATX-HA). To be noted: at 10 μmol/L; previously observed; cited from earlier work.
Setting [11] is: Ca2+ mobilization, RH7777 cells.

human LPA1, sequence (Q92633 whole entry): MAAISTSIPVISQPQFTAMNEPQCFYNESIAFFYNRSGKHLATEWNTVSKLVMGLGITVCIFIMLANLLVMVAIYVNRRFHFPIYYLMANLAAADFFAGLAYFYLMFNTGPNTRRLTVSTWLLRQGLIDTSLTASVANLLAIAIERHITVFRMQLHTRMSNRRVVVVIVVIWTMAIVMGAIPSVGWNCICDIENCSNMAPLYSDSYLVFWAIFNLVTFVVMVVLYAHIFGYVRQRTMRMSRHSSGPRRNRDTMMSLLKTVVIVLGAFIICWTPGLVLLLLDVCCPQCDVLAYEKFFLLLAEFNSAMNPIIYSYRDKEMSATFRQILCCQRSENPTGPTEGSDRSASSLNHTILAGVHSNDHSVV
human LPA2, sequence (Q9HBW0 whole entry): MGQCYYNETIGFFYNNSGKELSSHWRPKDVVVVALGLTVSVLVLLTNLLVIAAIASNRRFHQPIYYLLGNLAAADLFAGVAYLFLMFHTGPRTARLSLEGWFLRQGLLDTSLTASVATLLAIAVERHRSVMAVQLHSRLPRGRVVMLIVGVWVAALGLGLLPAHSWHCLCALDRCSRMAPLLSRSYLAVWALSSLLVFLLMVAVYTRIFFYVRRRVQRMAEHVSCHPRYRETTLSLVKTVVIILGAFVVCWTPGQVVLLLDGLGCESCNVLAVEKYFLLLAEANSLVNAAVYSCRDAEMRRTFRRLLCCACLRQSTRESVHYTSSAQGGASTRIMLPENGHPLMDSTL
human LPA5, sequence (Q9H1C0 whole entry): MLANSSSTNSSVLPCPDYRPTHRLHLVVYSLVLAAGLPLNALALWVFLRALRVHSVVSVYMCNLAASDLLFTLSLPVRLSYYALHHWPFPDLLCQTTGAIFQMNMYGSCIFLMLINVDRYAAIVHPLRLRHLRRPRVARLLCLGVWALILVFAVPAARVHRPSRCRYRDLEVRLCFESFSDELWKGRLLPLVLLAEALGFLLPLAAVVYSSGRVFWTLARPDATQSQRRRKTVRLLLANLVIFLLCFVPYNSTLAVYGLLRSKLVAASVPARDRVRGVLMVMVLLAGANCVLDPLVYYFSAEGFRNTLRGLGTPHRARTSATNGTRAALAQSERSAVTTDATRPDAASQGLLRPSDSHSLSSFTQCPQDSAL

`CCCCCCCCCCCCCCCC(=O)OC[C@@H](O)C[C@H](Br)P(=O)(O)O` [1b]: in test [1], the LPA3 ligand type result was “Antagonist”, the Ki turned out to be 623 nM and the IC50 came out at 2090 nM. For the same compound, in test [2], the LPA1 ligand type result is “Antagonist”, the Ki turned out to be 752 nM and the IC50 is 2080 nM. The LPA5 ligand type entry in test [3] (setting [11]) is reported as “Antagonist”. Further, in test [3] (read-out: LPA5 Ki, Ca2+ mobilization, RH7777 cells), the Ki turned out to be 376 nM. In addition, in [3] (read-out: LPA5 antagonist IC50, Ca2+ mobilization, RH7777 cells), the IC50 was 977 nM. Also, the “Inhibition of MDA-MB-231 invasion” value in test [4] is ~ 52%. The “Tumor volume relative to control group” value in test [5] was “significantly decreased the tumor volume”. In test [6], the LPA4 ligand type result was “Antagonist” and the LPA4 inhibition is 33.1%. Further, in [7], the ATX inhibition is listed as 99.4 ± 2.7 % Inhibition (10 μmol/L) and the half-inhibitory concentration (IC50) is 22 nM. In [8] (40 μmol/L, P < 0.05), the “Decrease of MDA-MB-231 cell migration vs untreated control” value is on record as 57%. In test [8], the “Effect on MDA-MB-231 cell migration” value was “inhibited the MDA-MB-231 cell migration”. In [9], the LPA2 ligand type result is given as “Antagonist”, the Ki was determined as 241 nM and the IC50 amounted to 275 nM.

As for `CCCCCCCCCCCCCCCC(=O)OC[C@@H](O)C[C@@H](Br)P(=O)(O)O` [1a], in test [1], the LPA3 ligand type entry was “Antagonist”, the inhibition constant (Ki) amounted to 1830 nM and the concentration for half-maximal inhibition (IC50) amounted to 4440 nM. Besides, in test [2], the LPA1 ligand type entry is “Antagonist”, the Ki was found to be 273 nM and the IC50 was 648 nM. The LPA5 ligand type entry in test [3] (setting [11]) is “Partial agonist”. The “LPA5 E max” value in [3] was found to be 64%. The “Inhibition of MDA-MB-231 invasion” value in [4] is reported as ~ 52%. Also, the “Tumor volume relative to control group” value in test [5] is listed as “significantly decreased the tumor volume”. In test [6], the LPA4 ligand type result is “Antagonist” and the LPA4 inhibition turned out to be 35.1%. Further, in [7], the ATX inhibition is recorded as 98.1 ± 2.3% inhibition (10 μmol/L) and the IC50 came to 165 nM. Further, the “Effect on MDA-MB-231 cell migration” value in test [8] is reported as “inhibited the MDA-MB-231 cell migration”. Moreover, in test [9], the LPA2 ligand type result is recorded as “Antagonist”, the Ki turned out to be 250 nM and the IC50 was found to be 288 nM.

As to `CC(=O)O[C@H]1C(=O)[C@@]2(C)[C@H]([C@H](OC(=O)c3ccccc3)[C@]3(O)C[C@H](OC(=O)[C@H](O)[C@@H](NC(=O)c4ccccc4)c4ccccc4)C(C)=C1C3(C)C)[C@]1(OC(C)=O)CO[C@@H]1C[C@@H]2O` [Taxol, reference compound], in [5], the “Blood vessel density in tumor (CD31 staining)” value is reported as “statistically different from the control” and the “Tumor size relative to controls” value is “reduction of tumor size relative to controls”.

For `CCCCCCCCCCCCCCCC(=O)OCC(O)CC(Br)P(=O)(O)O` (stereo not drawn) [compound 1, palmitoyl α-bromomethylenephosphonate], the LPA3 ligand type entry in [1] is listed as “Antagonist”. Moreover, the LPA3 inhibition in [1] (at 30 μmol/L (200 nmol/L LPA)) was determined as 71.3%. Moreover, in test [2], the LPA1 ligand type entry is reported as “Antagonist”, the Ki was determined as 805 nM and the IC50 came to 4520 nM. Further, the LPA5 ligand type entry in test [3] (setting [11]) is recorded as “Partial agonist”. For the same compound, the “LPA5 E max” value in [3] is given as 54%. Also, in test [3] (read-out: LPA5 agonist EC50, Ca2+ mobilization, NS = non-saturated), the EC50 worked out at 1280 nM. Besides, in test [5], the “Blood vessel density in tumor (CD31 staining)” value was “significantly lower blood vessel density” and the “Tumor size relative to controls” value is recorded as “reduction of tumor size relative to controls”. Besides, in test [5] (Taxol (10 mg/kg, two doses) then BrP-LPA 1 (10 mg/kg, two doses), i.p.), the “Blood vessel density in tumor (CD31 staining), sequential treatment” value is “statistically different from the control”. In addition, the “Tumor size relative to controls, sequential treatment” value in test [5] (two injections of Taxol (10 mg/kg) week 1, then two injections of BrP-LPA 1 (10 mg/kg) week 2, i.p.) is on record as “reduction of tumor size relative to controls”. Moreover, in [6], the LPA4 ligand type entry is recorded as “Antagonist” and the LPA4 inhibition worked out at 13.9%. Besides, the ATX inhibition in test [7] is given as 102 ± 2.7% inhibition (10 μmol/L). Moreover, the “Effect of mixed diastereomers on cell migration” value in test [8] (data not shown) is given as “intermediate inhibition of cell migration”. Besides, in test [9], the LPA2 ligand type entry was “Antagonist”, the Ki is 245 nM and the half-inhibitory concentration (IC50) turned out to be 468 nM. Moreover, in test [10], the ATX activity inhibited result is reported as “over 98%”.
